Converted amounts (≈) assume the structure as drawn.
Key:
Type in all cases: functional
Enterococcus faecalis [1] = experiment: Antibacterial activity against Enterococcus faecalis 14-1 after 18 to 24 hrs
Procedure, shortened: (§1)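 MIC by standard NCCLS reference procedure (M100-S11); lowest concentration of compound inhibiting visible bacterial growth after incubation at 35 °C for 18–24 h, read as complete inhibition of growth. Ciprofloxacin, levofloxacin and moxifloxacin run alongside as reference agents.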

Klebsiella pneumoniae [2] = experiment: Antibacterial activity against Klebsiella pneumoniae 14-2 after 18 to 24 hrs; procedure, shortened: as §1
Klebsiella pneumoniae [3] = experiment: Antibacterial activity against Klebsiella pneumoniae 14-4 after 18 to 24 hrs; procedure, shortened: as §1
Pseudomonas aeruginosa [4] = experiment: Antibacterial activity against Pseudomonas aeruginosa ATCC 27853 after 18 to 24 hrs; procedure, shortened: as §1
[5] = tested on: Staphylococcus epidermidis; experiment: Antibacterial activity against methicillin-resistant Staphylococcus epidermidis 14-22 after 18 to 24 hrs
Klebsiella pneumoniae [6] = experiment: Antibacterial activity against Klebsiella pneumoniae 14-1 after 18 to 24 hrs; procedure, shortened: as §1
Pseudomonas aeruginosa [7] = experiment: Antibacterial activity against Pseudomonas aeruginosa 14-14 after 18 to 24 hrs; procedure, shortened: as §1
Pseudomonas aeruginosa [8] = experiment: Antibacterial activity against Pseudomonas aeruginosa 14-19 after 18 to 24 hrs; procedure, shortened: as §1
Klebsiella pneumoniae [9] = experiment: Antibacterial activity against Klebsiella pneumoniae 14-3 after 18 to 24 hrs; procedure, shortened: as §1
Staphylococcus aureus [10] = experiment: Antibacterial activity against methicillin-sensitive Staphylococcus aureus 14-4 after 18 to 24 hrs; procedure, shortened: as §1
Escherichia coli [11] = experiment: Antibacterial activity against ESBL-positive Escherichia coli 14-1 after 18 to 24 hrs; procedure, shortened: as §1
Klebsiella pneumoniae [12] = experiment: Antibacterial activity against ESBL-positive Klebsiella pneumoniae 14-19 after 18 to 24 hrs; procedure, shortened: as §1
Enterococcus faecium [13] = experiment: Antibacterial activity against Enterococcus faecium 14-2 after 18 to 24 hrs; procedure, shortened: as §1
[14] = tested on: Staphylococcus epidermidis; experiment: Antibacterial activity against methicillin-resistant Staphylococcus epidermidis 14-37 after 18 to 24 hrs
Staphylococcus aureus [15] = experiment: Antibacterial activity against Staphylococcus aureus CMCC 26003 after 18 to 24 hrs; procedure, shortened: as §1
Escherichia coli [16] = experiment: Antibacterial activity against Escherichia coli 14-1 after 18 to 24 hrs; procedure, shortened: as §1
Staphylococcus aureus [17] = experiment: Antibacterial activity against methicillin-sensitive Staphylococcus aureus 14-3 after 18 to 24 hrs; procedure, shortened: as §1
Escherichia coli [18] = experiment: Antibacterial activity against Escherichia coli ATCC 25922 after 18 to 24 hrs; procedure, shortened: as §1
[19] = tested on: Staphylococcus epidermidis; experiment: Antibacterial activity against methicillin-resistant Staphylococcus epidermidis 14-21 after 18 to 24 hrs
Enterococcus faecium [20] = experiment: Antibacterial activity against Enterococcus faecium 14-5 after 18 to 24 hrs; procedure, shortened: as §1
[21] = tested on: Staphylococcus epidermidis; experiment: Antibacterial activity against methicillin-sensitive Staphylococcus epidermidis 14-2 after 18 to 24 hrs; procedure, shortened: as §1
Pseudomonas aeruginosa [22] = experiment: Antibacterial activity against Pseudomonas aeruginosa 14-16 after 18 to 24 hrs; procedure, shortened: as §1
Enterococcus faecium [23] = experiment: Antibacterial activity against Enterococcus faecium 14-6 after 18 to 24 hrs; procedure, shortened: as §1
Escherichia coli [24] = experiment: Antibacterial activity against Escherichia coli 14-2 after 18 to 24 hrs; procedure, shortened: as §1
Klebsiella pneumoniae [25] = experiment: Antibacterial activity against ESBL-positive Klebsiella pneumoniae 14-18 after 18 to 24 hrs; procedure, shortened: as §1
[26] = tested on: Staphylococcus epidermidis; experiment: Antibacterial activity against methicillin-resistant Staphylococcus epidermidis 14-39 after 18 to 24 hrs
Staphylococcus aureus [27] = experiment: Antibacterial activity against methicillin-sensitive Staphylococcus aureus 14-1 after 18 to 24 hrs; procedure, shortened: as §1
Streptococcus pneumoniae = experiment: Antibacterial activity against Streptococcus pneumoniae ATCC 19615 after 18 to 24 hrs; procedure, shortened: as §1
Klebsiella pneumoniae [28] = experiment: Antibacterial activity against ESBL-positive Klebsiella pneumoniae 14-17 after 18 to 24 hrs; procedure, shortened: as §1
Staphylococcus aureus [29] = experiment: Antibacterial activity against methicillin-sensitive Staphylococcus aureus 14-2 after 18 to 24 hrs; procedure, shortened: as §1
Staphylococcus aureus [30] = experiment: Antibacterial activity against methicillin-resistant Staphylococcus aureus 14-5 after 18 to 24 hrs
Pseudomonas aeruginosa [31] = experiment: Antibacterial activity against Pseudomonas aeruginosa 14-15 after 18 to 24 hrs; procedure, shortened: as §1
Staphylococcus aureus [32] = experiment: Antibacterial activity against methicillin-resistant Staphylococcus aureus 14-4 after 18 to 24 hrs
Enterococcus faecium [33] = experiment: Antibacterial activity against Enterococcus faecium 14-1 after 18 to 24 hrs; procedure, shortened: as §1
[34] = tested on: Mycobacterium tuberculosis; experiment: Antimycobacterial activity against Mycobacterium tuberculosis H37Rv ATCC 27294 by alamar blue assay
Procedure, shortened: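 Microplate Alamar Blue Assay; MIC is the lowest concentration giving ≥90% reduction in fluorescence relative to the mean of replicate bacterium-only controls. MDR strain 6133 is resistant to isoniazid and rifampicin.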

Enterococcus faecalis [35] = experiment: Antibacterial activity against Enterococcus faecalis 14-2 after 18 to 24 hrs; procedure, shortened: as §1
Pseudomonas aeruginosa [36] = experiment: Antibacterial activity against Pseudomonas aeruginosa 14-9 after 18 to 24 hrs; procedure, shortened: as §1
Escherichia coli [37] = experiment: Antibacterial activity against ESBL-positive Escherichia coli 14-2 after 18 to 24 hrs; procedure, shortened: as §1

| Structure (SMILES) | MIC (Enterococcus faecalis [1]) | MIC (Klebsiella pneumoniae [2]) | MIC (Klebsiella pneumoniae [3]) | MIC (Pseudomonas aeruginosa [4]) | MIC [5] | MIC (Klebsiella pneumoniae [6]) | MIC (Pseudomonas aeruginosa [7]) | MIC (Pseudomonas aeruginosa [8]) | MIC (Klebsiella pneumoniae [9]) | MIC (Staphylococcus aureus [10]) | MIC (Escherichia coli [11]) | MIC (Klebsiella pneumoniae [12]) | MIC (Enterococcus faecium [13]) | MIC [14] | MIC (Staphylococcus aureus [15]) | MIC (Escherichia coli [16]) | MIC (Staphylococcus aureus [17]) | MIC (Escherichia coli [18]) | MIC [19] | MIC (Enterococcus faecium [20]) | other results |
| --- | --- | --- | --- | --- | --- | --- | --- | --- | --- | --- | --- | --- | --- | --- | --- | --- | --- | --- | --- | --- | --- |
| CCO/N=C1\CN(c2nc3c(cc2F)c(=O)c(C(=O)O)cn3[C@@H]2C[C@@H]2F)CC1(C)CN (stereo partly specified) | 8 µg/mL (≈ 18.4 µM) | 128 µg/mL (≈ 294 µM) | 128 µg/mL (≈ 294 µM) | 2 µg/mL (≈ 4.59 µM) | 2 µg/mL (≈ 4.59 µM) | 128 µg/mL (≈ 294 µM) | 8 µg/mL (≈ 18.4 µM) | 8 µg/mL (≈ 18.4 µM) | 128 µg/mL (≈ 294 µM) | < 0.008 µg/mL | 4 µg/mL (≈ 9.19 µM) | 128 µg/mL (≈ 294 µM) | 2 µg/mL (≈ 4.59 µM) | 8 µg/mL (≈ 18.4 µM) | < 0.008 µg/mL | 32 µg/mL (≈ 73.5 µM) | < 0.008 µg/mL | < 0.008 µg/mL | 2 µg/mL (≈ 4.59 µM) | 4 µg/mL (≈ 9.19 µM) | MIC [21]: 8 µg/mL (≈ 18.4 µM); MIC (Pseudomonas aeruginosa [22]): 8 µg/mL (≈ 18.4 µM); MIC (Enterococcus faecium [23]): 8 µg/mL (≈ 18.4 µM); MIC (Escherichia coli [24]): 32 µg/mL (≈ 73.5 µM); MIC (Klebsiella pneumoniae [25]): 4 µg/mL (≈ 9.19 µM); MIC [26]: 8 µg/mL (≈ 18.4 µM); MIC (Staphylococcus aureus [27]): 2 µg/mL (≈ 4.59 µM); MIC (Streptococcus pneumoniae): < 0.008 µg/mL; MIC (Klebsiella pneumoniae [28]): 4 µg/mL (≈ 9.19 µM); MIC (Staphylococcus aureus [29]): < 0.008 µg/mL; MIC (Staphylococcus aureus [30]): 4 µg/mL (≈ 9.19 µM); MIC (Pseudomonas aeruginosa [31]): 8 µg/mL (≈ 18.4 µM); MIC (Staphylococcus aureus [32]): 4 µg/mL (≈ 9.19 µM); MIC (Enterococcus faecium [33]): 2 µg/mL (≈ 4.59 µM); MIC90 [34]: 0.333 µg/mL (≈ 0.765 µM); MIC (Enterococcus faecalis [35]): 0.03 µg/mL (≈ 0.0689 µM); MIC (Pseudomonas aeruginosa [36]): 4 µg/mL (≈ 9.19 µM); MIC (Escherichia coli [37]): 128 µg/mL (≈ 294 µM) |
| CC1(CN)CN(c2nc3c(cc2F)c(=O)c(C(=O)O)cn3[C@@H]2C[C@@H]2F)C/C1=N\OCc1ccccc1 (stereo partly specified) | 32 µg/mL (≈ 64.3 µM) | > 128 µg/mL | > 128 µg/mL | 8 µg/mL (≈ 16.1 µM) | 4 µg/mL (≈ 8.04 µM) | 128 µg/mL (≈ 257 µM) | 32 µg/mL (≈ 64.3 µM) | 8 µg/mL (≈ 16.1 µM) | 128 µg/mL (≈ 257 µM) | < 0.008 µg/mL | 8 µg/mL (≈ 16.1 µM) | 64 µg/mL (≈ 129 µM) | 4 µg/mL (≈ 8.04 µM) | 16 µg/mL (≈ 32.2 µM) | < 0.008 µg/mL | > 128 µg/mL | < 0.008 µg/mL | 0.125 µg/mL (≈ 0.251 µM) | 4 µg/mL (≈ 8.04 µM) | 8 µg/mL (≈ 16.1 µM) | MIC [21]: 16 µg/mL (≈ 32.2 µM); MIC (Pseudomonas aeruginosa [22]): 32 µg/mL (≈ 64.3 µM); MIC (Enterococcus faecium [23]): 8 µg/mL (≈ 16.1 µM); MIC (Escherichia coli [24]): > 128 µg/mL; MIC (Klebsiella pneumoniae [25]): 32 µg/mL (≈ 64.3 µM); MIC [26]: 16 µg/mL (≈ 32.2 µM); MIC (Staphylococcus aureus [27]): 2 µg/mL (≈ 4.02 µM); MIC (Streptococcus pneumoniae): < 0.008 µg/mL; MIC (Klebsiella pneumoniae [28]): 16 µg/mL (≈ 32.2 µM); MIC (Staphylococcus aureus [29]): < 0.008 µg/mL; MIC (Staphylococcus aureus [30]): 4 µg/mL (≈ 8.04 µM); MIC (Pseudomonas aeruginosa [31]): 32 µg/mL (≈ 64.3 µM); MIC (Staphylococcus aureus [32]): 8 µg/mL (≈ 16.1 µM); MIC (Enterococcus faecium [33]): 4 µg/mL (≈ 8.04 µM); MIC90 [34]: 0.514 µg/mL (≈ 1.03 µM); MIC (Enterococcus faecalis [35]): 0.25 µg/mL (≈ 0.503 µM); MIC (Pseudomonas aeruginosa [36]): 16 µg/mL (≈ 32.2 µM); MIC (Escherichia coli [37]): > 128 µg/mL |
